Measurements taken from ChEMBL document CHEMBL1145096, “Synthesis and cytotoxic activity of two novel 1-dodecylthio-2-decyloxypropyl-3-phosphatidic acid conjugates with gemcitabine and cytosine arabinoside” (J Med Chem, 2003).
pIC50: −log10 of the molar value.

Key:
HL-60 = assay: Inhibitory activity against HL-60 (human, promyelocytic leukemia) cell line; format: functional, cell-based
Outline: (§1)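 Cells kept in log phase in RPMI-1640 with 10% FBS and 1% penicillin-streptomycin, humidified 5% CO2/95% air, 37 °C. Viability read by CellTiter 96 aqueous proliferation assay (microplate optical density). Drug-treated optical densities compared with untreated controls; IC50 obtained by nonlinear regression.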

BG-1 cell line = assay: Inhibitory activity against BG-1 (human, […] adenocarcinoma) cell line; format: functional, cell-based; outline: as §1
CEM-SS = assay: Inhibitory activity against CEM-SS (human T-4 lymphoblastoid clone) cell line; format: functional, cell-based; outline: as §1
BXPC-3 = assay: Inhibitory activity against BxPC3 (human,pancreas,adenocarcinoma) cell line; format: functional, cell-based
Outline: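 BxPC3 grown in log phase in RPMI-1640 plus 10% FBS, 10 mM HEPES, 1.5 g/L NaHCO3, sodium pyruvate and 1% penicillin-streptomycin, at 37 °C under 5% CO2. CellTiter 96 aqueous proliferation readout by optical density. Treated wells compared with untreated controls; IC50 from nonlinear regression.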

HT-29 = assay: Inhibitory activity against HT-29 (human,colon,adenocarcinoma) cell line; format: functional, cell-based
Outline: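 Colon line kept in log phase in McCoy's 5A modified medium with 10% FBS and 1% penicillin-streptomycin, 37 °C, 5% CO2 humidified. Proliferation measured by CellTiter 96 aqueous assay (optical density) against untreated cells; IC50 fitted by nonlinear regression.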

HeLa = assay: Inhibitory activity against HeLa (human, epitheloid carcinoma, cervix) cell line; format: functional, cell-based
Outline: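 HeLa maintained in log phase in DMEM, 10% FBS, 1% penicillin-streptomycin, humidified 5% CO2 at 37 °C. Growth quantified with CellTiter 96 aqueous assay by microplate optical density. Values expressed relative to untreated controls; IC50 by nonlinear regression.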

MCF7 = assay: Inhibitory activity against MCF-7/WT-2'' (human, breast carcinoma) cell line; format: functional, cell-based
Outline: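 MCF7/WT-2' grown in log phase in D-MEM/F-12 with 10% FBS, 10 μg/mL insulin and 1% penicillin-streptomycin, 37 °C, 5% CO2. Read-out was CellTiter 96 aqueous proliferation assay (optical density) versus untreated control. IC50 derived by nonlinear regression.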

SK-LU-1 = assay: Inhibitory activity against SK-LU-1 (human,lung,adenocarcinoma) cell line; format: functional, cell-based
Outline: (§2)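 Maintained in log phase in MEM with 10% FBS and 1% penicillin-streptomycin at 37 °C in humidified 5% CO2. Cell proliferation read with CellTiter 96 aqueous assay by optical density. Treated versus untreated control; IC50 calculated by nonlinear regression.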

U373 MG = assay: Inhibitory activity against U373-MG (human, glioblastoma) cell line; format: functional, cell-based, U-373MG ATCC; outline: as §2
SCC-25 = assay: Inhibitory activity against SCC-25 (human, squamous cell carcinoma, tongue) cell line; format: functional, cell-based
Outline: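 SCC-25 cultured in log phase in DMEM with 10% FBS, 400 ng/mL hydrocortisone and 1% penicillin-streptomycin, humidified 5% CO2/95% air, 37 °C. CellTiter 96 aqueous assay, optical density compared with untreated cells; IC50 from nonlinear regression.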

pIC50 (HL-60) | pIC50 (BG-1 cell line) | pIC50 (CEM-SS) | pIC50 (BXPC-3) | pIC50 (HT-29) | pIC50 (HeLa) | pIC50 (MCF7) | pIC50 (SK-LU-1) | pIC50 (U373 MG) | pIC50 (SCC-25) | SMILES
6.12 | – | – | – | – | – | – | – | – | – | Nc1ccn([C@@H]2O[C@H](CO)[C@@H](O)[C@@H]2O)c(=O)n1 [CYTARABINE]
6.48 | 6.17 | 7.52 | 6.80 | 7.37 | 8.10 | 5.78 | 7.26 | 6.89 | 7.33 | Nc1ccn([C@@H]2O[C@H](CO)[C@@H](O)C2(F)F)c(=O)n1 [GEMCITABINE]
5.74 | 5.74 | 6.22 | 5.80 | 6.12 | 6.16 | 5.76 | 5.95 | 6.54 | 6.23 | CCCCCCCCCCCCSCC(COP(=O)(O)OC[C@H]1O[C@@H](n2ccc(N)nc2=O)C(F)(F)[C@@H]1O)OCCCCCCCCCC (some centres not stated)
4.17 | – | – | – | – | – | – | – | – | – | CCCCCCCCCCCCSCC(COP(=O)(O)OCC1OC(n2ccc(N)nc2=O)[C@@H](O)C1O)OCCCCCCCCCC (some centres not stated)
